Experimental data from ChEMBL document CHEMBL5058577, “EUbOPEN Chemogenomics Library 2 (Multiplex)” (2022).

Test system: HEK-293T
Assay: Multiplex assay against HEK293T
Type: toxicity, cell-based
Conditions: human
Procedure, shortened: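 With compound added, live cells were imaged on a CQ1 microscope at 37°C and 5% CO2; staining with Hoechst33342, BioTracker Green Microtubule Cytoskeleton Dye, MitoTracker Red and Annexin V Alexa Fluor 680 had been done at seeding. The CellPathfinder machine-learning gating scheme split cells into Hoechst high-intensity objects or normal cells, normal cells into healthy, pyknosed or fragmented nuclei, and pyknosed cells into mitotic or apoptotic. The tubulin, mitochondrial-mass and membrane-permeability phenotypes are per cents of healthy-nucleus cells.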

[1] = 12 h, 1 µM, compound concentration 1 uM, replicate 1
[2] = 12 h, 1 µM, compound concentration 1 uM, replicate 2
[3] = 12 h, 10 µM, compound concentration 10 uM, replicate 1
[4] = 12 h, 10 µM, compound concentration 10 uM, replicate 2
[5] = 24 h, 1 µM, compound concentration 1 uM, replicate 1
[6] = 24 h, 1 µM, compound concentration 1 uM, replicate 2
[7] = 24 h, 10 µM, compound concentration 10 uM, replicate 1
[8] = 24 h, 10 µM, compound concentration 10 uM, replicate 2
[9] = 48 h, 1 µM, compound concentration 1 uM, replicate 1
[10] = 48 h, 1 µM, compound concentration 1 uM, replicate 2
[11] = 48 h, 10 µM, compound concentration 10 uM, replicate 1
[12] = 48 h, 10 µM, compound concentration 10 uM, replicate 2

## COCCn1c(C)c(C)s/c1=N\C(=O)C1C(C)(C)C1(C)C
[1]
  Population Apoptotic (%): 37%
  Population Fragmented Nuclei (%): 10%
  Population Healthy Nuclei (%): 77%
  Population Hoechst High Intensity Objects (%): 6%
  Population Membrane Permeable-Phenotype (%): 0%
  Population Mitochondria Different-Phenotype (%): 45%
  Population Mitotic Cells (%): 62%
  Population Normal (%): 93%
  Population Pyknosed Nuclei (%): 12%
  Population Tubulin-Different-Phenotype (%): 29%
  Total Cell Count: 335
[2]
  Population Apoptotic (%): 41%
  Population Fragmented Nuclei (%): 5%
  Population Healthy Nuclei (%): 82%
  Population Hoechst High Intensity Objects (%): 4%
  Population Mitochondria Different-Phenotype (%): 77%
  Population Mitotic Cells (%): 58%
  Population Normal (%): 95%
  Population Tubulin-Different-Phenotype (%): 26%
  Total Cell Count: 304
[3]
  Population Apoptotic (%): 77%
  Population Fragmented Nuclei (%): 33%
  Population Healthy Nuclei (%): 52%
  Population Hoechst High Intensity Objects (%): 18%
  Population Membrane Permeable-Phenotype (%): 0%
  Population Mitochondria Different-Phenotype (%): 91%
  Population Mitotic Cells (%): 22%
  Population Normal (%): 81%
  Population Pyknosed Nuclei (%): 13%
  Population Tubulin-Different-Phenotype (%): 67%
  Total Cell Count: 80
[4]
  Population Apoptotic (%): 53%
  Population Fragmented Nuclei (%): 8%
  Population Healthy Nuclei (%): 75%
  Population Hoechst High Intensity Objects (%): 11%
  Population Mitochondria Different-Phenotype (%): 72%
  Population Mitotic Cells (%): 46%
  Population Normal (%): 88%
  Population Pyknosed Nuclei (%): 16%
  Population Tubulin-Different-Phenotype (%): 38%
  Total Cell Count: 315
[5]
  Population Apoptotic (%): 19%
  Population Fragmented Nuclei (%): 7%
  Population Healthy Nuclei (%): 81%
  Population Hoechst High Intensity Objects (%): 4%
  Population Membrane Permeable-Phenotype (%): 0%
  Population Mitochondria Different-Phenotype (%): 26%
  Population Mitotic Cells (%): 80%
  Population Normal (%): 95%
  Population Pyknosed Nuclei (%): 11%
  Population Tubulin-Different-Phenotype (%): 20%
  Total Cell Count: 447
[6]
  Population Apoptotic (%): 35%
  Population Fragmented Nuclei (%): 8%
  Population Hoechst High Intensity Objects (%): 7%
  Population Mitochondria Different-Phenotype (%): 47%
  Population Mitotic Cells (%): 64%
  Population Normal (%): 92%
  Population Pyknosed Nuclei (%): 10%
  Population Tubulin-Different-Phenotype (%): 17%
  Total Cell Count: 383
[7]
  Population Apoptotic (%): 71%
  Population Fragmented Nuclei (%): 30%
  Population Healthy Nuclei (%): 61%
  Population Hoechst High Intensity Objects (%): 15%
  Population Membrane Permeable-Phenotype (%): 0%
  Population Mitochondria Different-Phenotype (%): 53%
  Population Mitotic Cells (%): 28%
  Population Normal (%): 84%
  Population Pyknosed Nuclei (%): 8%
  Population Tubulin-Different-Phenotype (%): 36%
  Total Cell Count: 101
[8]
  Population Apoptotic (%): 45%
  Population Fragmented Nuclei (%): 11%
  Population Healthy Nuclei (%): 75%
  Population Hoechst High Intensity Objects (%): 7%
  Population Mitochondria Different-Phenotype (%): 62%
  Population Mitotic Cells (%): 54%
  Population Normal (%): 92%
  Population Pyknosed Nuclei (%): 13%
  Population Tubulin-Different-Phenotype (%): 30%
  Total Cell Count: 376
[9]
  Population Apoptotic (%): 20%
  Population Fragmented Nuclei (%): 13%
  Population Healthy Nuclei (%): 75%
  Population Hoechst High Intensity Objects (%): 3%
  Population Membrane Permeable-Phenotype (%): 0%
  Population Mitochondria Different-Phenotype (%): 22%
  Population Mitotic Cells (%): 79%
  Population Normal (%): 96%
  Population Pyknosed Nuclei (%): 11%
  Population Tubulin-Different-Phenotype (%): 14%
  Total Cell Count: 649
[10]
  Population Apoptotic (%): 45%
  Population Fragmented Nuclei (%): 11%
  Population Healthy Nuclei (%): 81%
  Population Mitochondria Different-Phenotype (%): 31%
  Population Mitotic Cells (%): 55%
  Population Normal (%): 97%
  Population Pyknosed Nuclei (%): 7%
  Population Tubulin-Different-Phenotype (%): 12%
  Total Cell Count: 567
[11]
  Population Apoptotic (%): 60%
  Population Fragmented Nuclei (%): 18%
  Population Healthy Nuclei (%): 73%
  Population Hoechst High Intensity Objects (%): 2%
  Population Membrane Permeable-Phenotype (%): 2%
  Population Mitochondria Different-Phenotype (%): 30%
  Population Mitotic Cells (%): 40%
  Population Normal (%): 97%
  Population Pyknosed Nuclei (%): 8%
  Population Tubulin-Different-Phenotype (%): 31%
  Total Cell Count: 191
[12]
  Population Apoptotic (%): 38%
  Population Fragmented Nuclei (%): 13%
  Population Healthy Nuclei (%): 79%
  Population Hoechst High Intensity Objects (%): 4%
  Population Membrane Permeable-Phenotype (%): 0%
  Population Mitochondria Different-Phenotype (%): 46%
  Population Mitotic Cells (%): 61%
  Population Normal (%): 95%
  Population Pyknosed Nuclei (%): 6%
  Population Tubulin-Different-Phenotype (%): 24%
  Total Cell Count: 493
